# Data from ChEMBL document CHEMBL4610127, “Novel Autotaxin Inhibitor for the Treatment of Idiopathic Pulmonary Fibrosis: A Clinical Candidate Discovered Using DNA-Encoded Chemistry” (J Med Chem, 2020).
# The source made the active and inactive calls. No cut-off for these calls is given here.
# What was measured:
# Mus musculus [1] = assay: Anti-fibrotic activity in C57BL/6 mouse model of bleomycin-induced lung fibrosis assessed as reduction in hydroxyproline levels at 100 to 300 mg/kg, po BID dosed until day 21 starting one day prior to bleomycin treatment; type: functional, organism-based
# How it was run: (§1)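 Mice given oral BID doses (30, 100 or 300 mg/kg) starting one day before bleomycin. Killed 21 days after bleomycin; lung fibrosis scored by hydroxyproline in one group. GLPG1690 at 30 and 100 mg/kg BID as control. Hydroxyproline plotted per mouse; medians and p-values against bleomycin + vehicle.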
# [2] = molecular target: T1, Voltage-gated inwardly rectifying potassium channel KCNH2 (Homo sapiens, UniProt Q12809); assay: Inhibition of human ERG by manual patch clamp assay
# T1 sequence (Q12809 whole entry): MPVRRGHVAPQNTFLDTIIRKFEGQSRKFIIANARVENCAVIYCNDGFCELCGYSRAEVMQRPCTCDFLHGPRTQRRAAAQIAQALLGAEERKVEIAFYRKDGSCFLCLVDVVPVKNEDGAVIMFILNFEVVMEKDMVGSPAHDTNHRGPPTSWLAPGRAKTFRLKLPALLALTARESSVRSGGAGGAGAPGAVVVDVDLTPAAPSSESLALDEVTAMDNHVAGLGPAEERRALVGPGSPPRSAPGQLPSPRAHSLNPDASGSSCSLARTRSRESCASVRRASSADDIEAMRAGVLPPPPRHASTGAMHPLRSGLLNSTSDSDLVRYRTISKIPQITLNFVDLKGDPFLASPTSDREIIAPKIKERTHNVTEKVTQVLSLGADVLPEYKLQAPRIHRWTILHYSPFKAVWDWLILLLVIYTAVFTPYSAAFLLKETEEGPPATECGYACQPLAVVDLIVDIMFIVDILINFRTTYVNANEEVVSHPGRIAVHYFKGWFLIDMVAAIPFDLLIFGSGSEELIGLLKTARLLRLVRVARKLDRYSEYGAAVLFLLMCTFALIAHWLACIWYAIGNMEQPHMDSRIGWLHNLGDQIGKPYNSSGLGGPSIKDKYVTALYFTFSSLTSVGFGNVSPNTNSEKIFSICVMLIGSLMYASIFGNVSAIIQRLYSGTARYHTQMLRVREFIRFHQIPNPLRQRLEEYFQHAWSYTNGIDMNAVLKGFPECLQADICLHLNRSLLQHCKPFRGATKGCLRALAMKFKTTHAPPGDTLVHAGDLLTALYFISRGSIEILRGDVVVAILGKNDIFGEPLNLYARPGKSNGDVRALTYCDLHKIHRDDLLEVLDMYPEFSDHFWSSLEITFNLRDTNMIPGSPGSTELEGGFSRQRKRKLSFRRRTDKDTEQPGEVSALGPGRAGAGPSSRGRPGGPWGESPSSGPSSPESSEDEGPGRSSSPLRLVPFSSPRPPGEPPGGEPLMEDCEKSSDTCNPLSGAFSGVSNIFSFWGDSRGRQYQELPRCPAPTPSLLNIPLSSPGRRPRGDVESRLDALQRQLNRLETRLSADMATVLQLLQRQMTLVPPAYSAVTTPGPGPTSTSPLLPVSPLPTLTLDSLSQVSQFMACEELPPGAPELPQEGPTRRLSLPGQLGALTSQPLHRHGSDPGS
# [3] = Oral bioavailability in dog at 1 mg/kg; type: ADME, organism-based, Canis lupus familiaris; conditions: in vivo
# Mus musculus [4] = assay: Anti-fibrotic activity in C57BL/6 mouse model of bleomycin-induced lung fibrosis assessed as reduction in lung fibrosis levels at 30 to 300 mg/kg, po BID for 21 days dosed 7 days after bleomycin treatment by trichrome staining based assay; type: functional, organism-based
# How it was run: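 Therapeutic mode: oral BID dosing (30, 100, 300 mg/kg) began seven days after bleomycin. Mice killed 21 days after bleomycin; fibrosis quantitated by trichrome staining of lung tissue in a separate group from the hydroxyproline group. GLPG1690 at 30 and 100 mg/kg BID as control.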
# [5] = molecular target: Lysophosphatidic acid receptor 2 (Homo sapiens, UniProt Q9HBW0); assay: Inhibition of LPAR2 (unknown origin)
# Sequence of Lysophosphatidic acid receptor 2 (Q9HBW0 whole entry): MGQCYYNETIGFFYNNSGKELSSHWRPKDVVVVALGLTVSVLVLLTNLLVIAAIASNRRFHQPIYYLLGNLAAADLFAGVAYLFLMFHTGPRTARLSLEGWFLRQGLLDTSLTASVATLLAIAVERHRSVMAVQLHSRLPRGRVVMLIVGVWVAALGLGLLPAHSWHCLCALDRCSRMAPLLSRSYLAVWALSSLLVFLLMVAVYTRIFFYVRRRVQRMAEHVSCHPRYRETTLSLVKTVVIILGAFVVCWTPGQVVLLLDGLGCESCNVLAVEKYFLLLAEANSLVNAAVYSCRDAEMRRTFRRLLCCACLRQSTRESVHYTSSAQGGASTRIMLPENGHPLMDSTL
# Mus musculus [6] = assay: Anti-fibrotic activity in C57BL/6 mouse model of bleomycin-induced lung fibrosis assessed as reduction in hydroxyproline levels at 30 to 300 mg/kg, po BID dosed until day 21 starting one day prior to bleomycin treatment; type: functional; conditions: C57BL/6, po, read-out: MED; how it was run: as §1
# [7] = Time above IC90 in mouse at 30 mg/kg, po; type: ADME, organism-based; conditions: in vivo
# [8] = molecular target: Lysophosphatidic acid receptor 1 (Homo sapiens, UniProt Q92633); assay: Inhibition of LPAR1 (unknown origin)
# Sequence of Lysophosphatidic acid receptor 1 (Q92633 whole entry): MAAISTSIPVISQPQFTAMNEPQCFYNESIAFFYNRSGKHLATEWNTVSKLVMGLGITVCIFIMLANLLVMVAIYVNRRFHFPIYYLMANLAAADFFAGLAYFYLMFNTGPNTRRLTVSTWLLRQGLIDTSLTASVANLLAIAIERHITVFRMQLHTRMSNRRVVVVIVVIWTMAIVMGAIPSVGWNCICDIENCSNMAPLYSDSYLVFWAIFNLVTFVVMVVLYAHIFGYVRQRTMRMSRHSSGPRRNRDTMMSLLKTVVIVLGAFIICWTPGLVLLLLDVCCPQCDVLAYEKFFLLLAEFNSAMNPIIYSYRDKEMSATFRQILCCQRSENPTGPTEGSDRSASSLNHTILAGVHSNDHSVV
# [9] = Cmax in mouse at 10 mg/kg, po; type: ADME, organism-based; parameters: dose 10 mg/kg, route oral; conditions: in vivo
# [10] = Clearance in rat at 1 mg/kg, iv; type: ADME, organism-based; conditions: in vivo
# [11] = Half life in dog at 1 mg/kg, po; type: ADME, organism-based, Canis lupus familiaris; conditions: in vivo
# Cytochrome P450 2C19 = Cytochrome P450 2C19 (Homo sapiens, UniProt P33261); assay: Inhibition of CYP2C19 (unknown origin); type: ADME
# Sequence of Cytochrome P450 2C19 (P33261 whole entry): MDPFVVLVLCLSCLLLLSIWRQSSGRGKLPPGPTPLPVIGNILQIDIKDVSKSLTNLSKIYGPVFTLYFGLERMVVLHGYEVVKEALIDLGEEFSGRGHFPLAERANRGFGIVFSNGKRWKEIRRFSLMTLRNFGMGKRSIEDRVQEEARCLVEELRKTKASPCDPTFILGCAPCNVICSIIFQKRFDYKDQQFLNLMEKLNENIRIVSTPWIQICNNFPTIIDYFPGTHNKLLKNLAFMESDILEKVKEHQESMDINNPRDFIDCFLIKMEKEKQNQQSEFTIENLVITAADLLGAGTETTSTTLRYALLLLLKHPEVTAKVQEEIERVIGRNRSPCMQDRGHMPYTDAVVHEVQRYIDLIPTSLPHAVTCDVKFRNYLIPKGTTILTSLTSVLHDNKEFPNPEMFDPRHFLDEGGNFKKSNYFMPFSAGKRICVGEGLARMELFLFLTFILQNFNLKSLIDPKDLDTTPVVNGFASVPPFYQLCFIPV
# Mus musculus [12] = assay: Anti-fibrotic activity in C57BL/6 mouse model of bleomycin-induced lung fibrosis assessed as reduction in hydroxyproline levels at 100 to 300 mg/kg, po BID for 21 days dosed 7 days after bleomycin treatment; type: functional, organism-based
# How it was run: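 Mice given oral BID doses (30, 100 or 300 mg/kg) starting seven days after bleomycin. Killed 21 days after bleomycin; lung fibrosis scored by hydroxyproline in one group. GLPG1690 at 30 and 100 mg/kg BID as control. Medians and p-values against bleomycin + vehicle.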
# [13] = Half life in mouse at 1 mg/kg, iv; type: ADME, organism-based; conditions: in vivo
# [14] = Volume of distribution at steady state in mouse at 1 mg/kg, iv; type: ADME, organism-based; conditions: in vivo, read-out: Vdss
# Autotaxin [15] = molecular target: T2, Autotaxin (Homo sapiens, UniProt Q13822); assay: Inhibition of autotaxin in human plasma assessed as reduction in LPA (18:2) production incubated for 2 hrs LC-MS-/MS analysis; type: cell-free
# [16] = Oral bioavailability in rat at 5 mg/kg; type: ADME, organism-based; conditions: in vivo
# Cytochrome P450 2D6 = Cytochrome P450 2D6 (Homo sapiens, UniProt P10635); assay: Inhibition of CYP2D6 (unknown origin); type: ADME
# Sequence of Cytochrome P450 2D6 (P10635 whole entry): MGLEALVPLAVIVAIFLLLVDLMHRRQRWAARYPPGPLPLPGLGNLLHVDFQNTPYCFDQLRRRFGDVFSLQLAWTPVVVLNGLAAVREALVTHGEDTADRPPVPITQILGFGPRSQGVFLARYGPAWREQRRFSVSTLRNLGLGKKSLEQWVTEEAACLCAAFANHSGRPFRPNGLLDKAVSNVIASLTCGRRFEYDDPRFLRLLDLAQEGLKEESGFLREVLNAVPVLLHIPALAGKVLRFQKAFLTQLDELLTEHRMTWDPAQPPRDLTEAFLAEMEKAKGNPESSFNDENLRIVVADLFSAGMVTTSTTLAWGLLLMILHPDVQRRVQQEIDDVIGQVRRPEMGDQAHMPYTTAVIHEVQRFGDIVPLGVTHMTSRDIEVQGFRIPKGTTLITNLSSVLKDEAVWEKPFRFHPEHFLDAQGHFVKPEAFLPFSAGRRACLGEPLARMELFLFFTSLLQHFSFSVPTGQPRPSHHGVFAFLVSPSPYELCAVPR
# [17] = Half life in rat at 5 mg/kg, po; type: ADME, organism-based; conditions: in vivo
# [18] = Cmax in dog at 1 mg/kg, po; type: ADME, organism-based, Canis lupus familiaris; parameters: dose 1 mg/kg, route oral; conditions: in vivo
# [19] = Half life in rat liver microsomes; type: ADME, Microsome
# Rattus norvegicus = assay: Inhibition of LPA (20:4) production in rat at 0.1 to 30 mg/kg, po measured after 4 hrs by LC-MS/MS analysis; type: functional, organism-based
# How it was run: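 Rats dosed orally across a dose range. LPA 20:4 and compound levels measured by LC-MS/MS in blood at 4 h post-dose. LPA 20:4 chosen because it is more abundant in rats. Average percent inhibition of LPA plotted against plasma compound level to derive IC50.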
# [20] = AUClast in dog at 1 mg/kg, po; type: ADME, organism-based, Canis lupus familiaris; parameters: dose 1 mg/kg, time 0 - last, route oral; conditions: in vivo
# [21] = Oral bioavailability in mouse at 10 mg/kg; type: ADME, organism-based; conditions: in vivo
# [22] = molecular target: T1, Voltage-gated inwardly rectifying potassium channel KCNH2; assay: Inhibition of human ERG by GLP based assay
# Cytochrome P450 2C9 = Cytochrome P450 2C9 (Homo sapiens, UniProt P11712); assay: Inhibition of CYP2C9 (unknown origin); type: ADME
# Sequence of Cytochrome P450 2C9 (P11712 whole entry): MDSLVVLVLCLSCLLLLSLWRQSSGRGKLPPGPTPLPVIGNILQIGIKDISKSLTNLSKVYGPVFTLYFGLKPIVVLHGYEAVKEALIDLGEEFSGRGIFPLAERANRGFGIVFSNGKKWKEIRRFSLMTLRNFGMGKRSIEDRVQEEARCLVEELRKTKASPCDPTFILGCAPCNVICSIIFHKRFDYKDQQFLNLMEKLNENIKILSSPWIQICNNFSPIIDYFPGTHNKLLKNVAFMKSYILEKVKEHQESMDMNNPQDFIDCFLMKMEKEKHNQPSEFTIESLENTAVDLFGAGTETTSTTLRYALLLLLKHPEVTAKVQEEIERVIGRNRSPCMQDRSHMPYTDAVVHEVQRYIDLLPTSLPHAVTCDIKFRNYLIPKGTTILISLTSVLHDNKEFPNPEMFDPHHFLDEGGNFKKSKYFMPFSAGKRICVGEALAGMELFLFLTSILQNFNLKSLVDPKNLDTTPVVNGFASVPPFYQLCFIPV
# [23] = Half life in dog at 1 mg/kg, iv; type: ADME, organism-based, Canis lupus familiaris; conditions: in vivo
# [24] = Cmax in rat at 5 mg/kg, po; type: ADME, organism-based; parameters: dose 5 mg/kg, route oral; conditions: in vivo
# Autotaxin [25] = molecular target: T2, Autotaxin; assay: Potency index, ratio of IC50 for GLPG1690 to IC50 for test compound for inhibition of autotaxin in human plasma assessed as reduction in LPA (18:2) production incubated for 2 hrs LC-MS-/MS analysis; type: cell-free
# [26] = Clearance in dog at 1 mg/kg, iv; type: ADME, organism-based, Canis lupus familiaris; conditions: in vivo
smiles,measurement,setting,value
CC(C)[C@@H](NC(=O)c1cc(C(F)(F)F)ccc1F)C(=O)N1CCC2(CC1)C(=O)N(C)C(=O)N2c1ccc2[nH]ncc2c1,Activity,Mus musculus [1],Active
same,IC50,[2],> 50 µM
same,bioavailability,[3],100%
same,Activity,Mus musculus [4],Dose-dependent effect
same,IC50,[5],> 10 µM
same,minimal effective dose,Mus musculus [6],30 mg/kg
same,Time,[7],12 h
same,IC50,[8],> 10 µM
same,Cmax,[9],744 ng/mL
same,clearance,[10],36 mL/min/kg
same,half-life,[11],4.2 h
same,IC50,Cytochrome P450 2C19,46 µM
same,Activity,Mus musculus [12],Active
same,half-life,[13],0.57 h
same,Vd,[14],1.38 L/kg
same,IC50,Autotaxin [15],0.014 µM
same,bioavailability,[16],24%
same,IC50,Cytochrome P450 2D6,> 50 µM
same,half-life,[17],1.8 h
same,Cmax,[18],374 ng/mL
same,half-life,[19],4.62 h
same,IC50,Rattus norvegicus,0.0065 µM
same,inhibition,Rattus norvegicus,Dose-dependent effect
same,AUC(0-t),[20],3080 ng·h/mL
same,bioavailability,[21],81%
same,IC50,[22],> 50 µM
same,IC50,Cytochrome P450 2C9,10.4 µM
same,half-life,[23],4.1 h
same,Cmax,[24],160 ng/mL
same,Ratio IC50,Autotaxin [25],20
same,clearance,[26],7.96 mL/min/kg
